# Screens deposited in PubChem by several laboratories.
# Compounds with a hit are over-represented: about 2.3% of the library has one in this group of screens.
# TRPC4 act – activators of mouse TRPC4 channel; B-score at 10 µM; AID 2237; Q9QUQ5; HEK293 TRPC4beta/mu-opioid, Fluo4 calcium fluorescence; active compounds read high; actives 0.49% (n = 310,000);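 active means B-score above 5 SD of library B-scores, and initial fluorescence ratio not above library mean plus 5 SD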;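 further: positive B-score marks a calcium rise read as TRPC4 activation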
#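 system = HEK293 cells stably co-expressing mouse TRPC4beta and mu-opioid receptor | schedule = Fluo4 dye loading 45 min at room temperature, 110 s recording | measure = B-scored integrated calcium fluorescence ratio | signal = Fluo4 calcium-sensitive dye fluorescence, kinetic, 1 Hz baseline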
# Yeast superoxide – yeast age-related superoxide inhibition as caloric restriction mimetic | S. cerevisiae aged cells, superoxide DHE fluorescence; active compounds read low | superoxide response (% of plate mean), % at 10 µM | actives 0.18% (n = 330,000) | AID 2690;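 active means superoxide response under a set limit, about three screen SD below normal, cut at about 65% in these data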;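 further: yeast aged for seven days with compound at 30 °C before DHE staining; 100% = average MFI of all compound-treated wells on the plate with controls excluded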
# TRPC4 block – blocks the mouse TRPC4 cation channel. AID 2247. actives 0.39% (n = 300,000). B-score at 10 µM. Q9QUQ5. HEK293 TRPC4beta/mu-opioid, DAMGO-evoked Fluo4 calcium flux; active compounds read low;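 active means B-score over 3 SD under the library average, no early fluorescence shift, positive overall ratio signal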
#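 Assay system: Stable TRPC4beta/mu-opioid receptor HEK293 cells | Reagent: DAMGO in two steps, submaximal then maximal | Compound dosing: Single concentration per test compound | Signal: Fluo4 Ca2+ flux fluorescence | Evaluation: Per-well B score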
# TRPC6 act – activates the mouse TRPC6 cation channel; actives 0.13% (n = 310,000); Q61143; B-score at 10 µM; HEK293-TRPC6 membrane potential dye fluorescence; active compounds read high;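 active means B-score of the integrated fluorescence ratio above library mean plus 3 SD, and starting fluorescence ratio within library mean plus 5 SD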;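 further: higher score means more depolarization so channel activation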
# TRPC6 inhibitor – mouse TRPC6 channel inhibition; Q61143; HEK293-TRPC6, membrane potential dye, ACh-evoked depolarization; active compounds read low; B-score at 10 µM; actives 1.1% (n = 310,000); AID 2553;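 active means B-score under library mean minus 3 SD, initial fluorescence not abnormally high, positive integrated signal ratio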;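 further: B-score derived from integrated fluorescence ratio over the kinetic read; more negative B-score means stronger inhibition of depolarization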
# TRPC4 potent – allosteric potentiators of mouse TRPC4 channel | Q9QUQ5 | HEK293 TRPC4beta/mu-opioid, DAMGO EC20, Fluo-4 Ca2+ flux; active compounds read high | B-score at 10 µM | actives 0.42% (n = 310,000);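 active means B-score of calcium response area above 5 SD of library B-scores, with initial fluorescence ratio within 5 SD of library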;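 further: B-score of integrated fluorescence ratio over time as area under calcium response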
# TRPC4 sel inh 2 – mouse TRPC4 off-target activity of TRPC6 inhibitors, second screen. shares compounds with TRPC6 inhibitor. HEK293 TRPC4/MOR, membrane potential dye fluorescence; channel activated by saturating DAMGO dose. inhibition, % at 10 µM. actives 42% (n = 920);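 active means compounds whose fluorescence signal differed from control wells by over 3 SD, either direction, in both duplicate plates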
# TRPC4 spec – mouse TRPC4 off-target activity of TRPC6 inhibitors. shares compounds with TRPC6 inhibitor. HEK293 TRPC4/mu-opioid, membrane potential fluorescence. activity change, negative = inhibition, % at 10 µM. actives 61% (n = 920);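 active means rise or fall in signal beyond 3 SD of buffer-only wells in both replicate plates, either sign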;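 further: integrated kinetic ratio of fluorescence range over baseline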
# HEK293 MPD ctr 2-1 – second check of TRPC6 inhibitor effects in parental HEK293 cells | actives 31% (n = 920) | shares compounds with TRPC6 inhibitor | parental HEK293 membrane potential dye fluorescence; maximal acetylcholine challenge after compound addition | signal change vs control, % at 10 µM;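 active means membrane potential signal moving either way by over 3 SD of the maximum-effect control, in both duplicate plates, meaning non-specific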
# HEK293 MPD ctr-1 – parental HEK293 nonspecific activity of TRPC6 inhibitors. AID 2780. membrane potential signal change, % at 10 µM. actives 60% (n = 920). parental HEK293 membrane potential dye fluorescence. shares compounds with TRPC6 inhibitor;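 active means membrane potential signal shifting up or down by more than 3 SD of buffer-only wells, on both duplicate plates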
# HEK293 MPD ctr-2 – checks TRPC6 modulator effects in parental HEK293 cells; shares compounds with TRPC6 inhibitor; membrane potential dye fluorescence; membrane potential signal change, % at 10 µM; actives 51% (n = 2,400);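 active means membrane potential signal moves up or down beyond 5 SD from buffer-only wells, on both duplicate plates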
# HEK293 MPD ctr 2-2 – second counter-screen for TRPC6 modulators: effect in parental HEK293 cells. inhibition, % at 10 µM. actives 14% (n = 2,400). shares compounds with TRPC6 inhibitor. membrane potential dye fluorescence; after compound, maximal acetylcholine stimulation;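 active means membrane potential signal drops by more than 5 SD from the mean control signal, in both duplicate plates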;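 further: plate controls were acetylcholine ECmax control wells for no effect and buffer only wells for full effect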
# TRPC4/MOR mod – tests whether TRPC6 modulators also affect mouse TRPC4. HEK293 TRPC4/mu-opioid, membrane potential fluorescence. AID 488927. actives 69% (n = 2,400). shares compounds with TRPC6 inhibitor. percent change from control (negative = decrease, positive = increase), % at 10 µM;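 active means membrane potential signal moved up or down beyond 5 SD of buffer control wells, in both duplicate plates, actives on both sides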;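 further: plate controls were assay buffer wells for no effect and DAMGO maximal-effect wells for full effect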
# TRPC4/MOR inh 2 – second check of whether TRPC6 modulators also affect mouse TRPC4; inhibition, % at 10 µM; HEK293 TRPC4/mu-opioid, membrane potential dye fluorescence; stimulated with maximal-effect DAMGO; shares compounds with TRPC6 inhibitor; actives 55% (n = 2,400);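 active means drop in membrane potential signal beyond 5 SD of the control wells in both duplicate plates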;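 further: TRPC4 counter screen for TRPC6 hits run under conditions tuned for TRPC6 not TRPC4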
# TRPC6 inh conf – confirmation of mouse TRPC6 inhibitors. inhibition, % at 10 µM. shares compounds with TRPC6 inhibitor. HEK293-TRPC6, membrane potential dye, ACh-evoked depolarization. actives 43% (n = 3,300);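 active means fluorescence ratio falls more than 5 SD below the full-stimulation control mean, in both duplicate runs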;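 further: integrated fluorescence ratio of peak minus minimum over baseline after agonist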
# TRPC6 act conf – confirmation of mouse TRPC6 activators; shares compounds with TRPC6 inhibitor; HEK293-TRPC6 membrane potential dye fluorescence, FDSS; activation, % at 10 µM; actives 11% (n = 2,800);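 active means ratio signal rise beyond 5 SD above unstimulated control wells' mean, seen in both duplicate runs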;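 further: plate controls were buffer EC0 wells for no effect and acetylcholine ECmax response for full effect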
# Active calls of the source: *; i = inactive; . = no result given; + = active, no number.
SMILES,TRPC4 act,Yeast superoxide,TRPC4 block,TRPC6 act,TRPC6 inhibitor,TRPC4 potent,HEK293 MPD ctr-2,HEK293 MPD ctr 2-2,TRPC4/MOR mod,TRPC4/MOR inh 2,TRPC6 inh conf,TRPC6 act conf,others
O=C(COc1ccc(Cl)cc1)N(c1ccccc1Cl)C1CN2CCC1CC2 (configuration not stated),i,91,i,i,-5.3*,i,132%*,i,26%*,52%*,i,.,
O=C(/C=C/c1c[nH]c2ccccc12)c1c(O)n(CCc2ccccc2)c(=O)[nH]c1=O,i,94,i,144*,i,i,+,i,392%*,i,i,390%*,
CCOC(=O)C1(CCc2ccccc2)CCN(Cc2cccc3cnccc23)CC1,i,106,i,i,i,i,.,.,.,.,.,.,
CCCNC1=C(C)C(=O)C2=C(C1=O)C(COC(N)=O)[C@]1(OC)C3NC3CN21 (some centres not stated),i,163,i,i,i,i,.,.,.,.,.,.,
CN1CCN(c2cc(N3CCCCCC3)c(F)cc2[N+](=O)[O-])CC1,i,99,i,i,-6*,i,-88%*,i,-24%*,54%*,41%*,i,
COC(=O)C1=C(c2ccc(Cl)c(C(F)(F)F)c2)C[C@@H]2CC[C@H]1N2C(=O)NCCO,.,83,.,.,.,.,.,.,.,.,.,.,
CN1CCC2(O)OCCCC2C1 (configuration not stated),i,98,i,i,i,i,.,.,.,.,.,.,
CCCCCCCSc1cc(OC)c(CCN(C)C)cc1OC,i,96,i,i,i,i,.,.,.,.,.,.,
Cc1nc2c(C(=O)N3CCC4(CC3)OCCO4)cnn2c(C)c1Cc1cccc(Cl)c1,i,98,i,i,-5.2*,i,i,i,i,i,45%*,.,
COC1=CCC2([N+](=O)[O-])CN(C)CC1([N+](=O)[O-])C2 (configuration not stated),i,94,i,i,i,i,.,.,.,.,.,.,
CN(C)CCSC1c2ccccc2CSc2ccccc21 (configuration not stated),i,104,i,i,-6.2*,i,i,78%*,11%*,50%*,74%*,.,
CN1C2CCC1CC(OC(c1ccccc1)c1ccccc1N)C2 (configuration not stated),i,107,i,i,-5.6*,i,110%*,92%*,21%*,40%*,88%*,.,
Nc1ccc(Cl)cc1C(=O)c1ccccc1,i,135,i,i,i,i,.,.,.,.,.,.,
OC(c1cccc(Cl)c1)(c1cccc(Cl)c1)C1CN2CCC1CC2 (configuration not stated),i,103,i,i,-8*,i,i,i,10%*,i,70%*,i,
CCn1ccnc1CN1CCCC(C(=O)c2cccc(C(F)(F)F)c2)C1 (configuration not stated),i,79,i,i,-5.1*,i,i,i,8.0%*,65%*,62%*,.,
CN(C)c1nc(OCCNC(=O)COc2ccc(Cl)cc2Cl)nc(N2CCCCC2)n1,i,92,i,i,i,i,.,.,.,.,.,.,
COC(=O)C1=C(c2ccc(F)cc2F)C[C@@H]2CC[C@H]1N2C(=O)NCCOc1ccc(OC)cc1,.,103,.,.,.,.,.,.,.,.,.,.,
COC(=O)C1=C(c2cccc(OC)c2OC)C[C@@H]2CC[C@H]1N2C(=O)NCc1ccc(F)cc1,i,96,i,i,i,i,.,.,.,.,.,.,
CCC(CO)(C(=O)OC1CC2CCC(C1)N2C)c1ccccc1 (configuration not stated),i,92,i,i,-7.6*,i,.,.,.,.,89%*,i,TRPC4 sel inh 2=i;TRPC4 spec=i;HEK293 MPD ctr 2-1=-46%*;HEK293 MPD ctr-1=i
CC(=O)OC1N=C(c2ccccc2Cl)c2cc(Br)ccc2N(C)C1=O (configuration not stated),i,103,i,i,i,i,.,.,.,.,.,.,
Cc1ccc2c(c1)C1CN(C)CCC1N2C(=O)Nc1cccc(C(F)(F)F)c1 (configuration not stated),i,100,i,i,i,i,.,.,.,.,.,.,
O=C(Nc1cccc(C(F)(F)F)c1)OC1CN2CCC1CC2 (configuration not stated),i,104,i,i,-6.5*,i,i,i,i,i,54%*,i,
COC(=O)C1=C(c2ccc(C(C)=O)cc2)C[C@@H]2CC[C@H]1N2C(=O)NCc1ccc(F)cc1,.,118,.,.,.,.,.,.,.,.,.,.,
C=CCn1c(O)c(C=NCCN2CCOCC2)c(=O)[nH]c1=S,i,108,i,i,i,10*,.,.,.,.,.,.,
CCCCCSc1cc(OC)c(CCN)cc1OC,i,83,i,i,-6.5*,i,i,i,i,59%*,40%*,i,
